Hits are enriched below; roughly 3% of the tested compounds scored in any of these assays.
Kir21 block: inhibitors of mouse Kir2.1 inward-rectifier potassium channel; P35561; HEK293-Kir2.1, FluxOR thallium flux fluorescence; active compounds read low; B-score at 10 µM; actives 0.85% (n = 310,000); AID 1672;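 active = fluorescence ratio B-score at or below minus 3 SD of library scores, with starting-brightness B-score within 2 SD, cut at about -4.2 in these data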;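 note: channel flux triggered by added potassium and thallium sulfate stimulus; B-score of peak minus minimum fluorescence over baseline after thallium stimulus; more negative B-score means stronger Kir2.1 block with less thallium influx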
SR-BI HDL uptake: inhibitors of mouse SR-BI mediated HDL lipid uptake; inhibition, % at 12.5 µM; actives 0.96% (n = 320,000); Q61009; ldlA[mSR-BI] CHO cells, DiI-HDL uptake fluorescence, 3 h; AID 488896;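 active = mean replicate inhibition of at least 70% and a set share of replicates each scoring 70 or more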;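 note: 0% = median of neutral control wells and 100% = median of positive control wells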
Target sequence (Q61009 whole entry, looked up): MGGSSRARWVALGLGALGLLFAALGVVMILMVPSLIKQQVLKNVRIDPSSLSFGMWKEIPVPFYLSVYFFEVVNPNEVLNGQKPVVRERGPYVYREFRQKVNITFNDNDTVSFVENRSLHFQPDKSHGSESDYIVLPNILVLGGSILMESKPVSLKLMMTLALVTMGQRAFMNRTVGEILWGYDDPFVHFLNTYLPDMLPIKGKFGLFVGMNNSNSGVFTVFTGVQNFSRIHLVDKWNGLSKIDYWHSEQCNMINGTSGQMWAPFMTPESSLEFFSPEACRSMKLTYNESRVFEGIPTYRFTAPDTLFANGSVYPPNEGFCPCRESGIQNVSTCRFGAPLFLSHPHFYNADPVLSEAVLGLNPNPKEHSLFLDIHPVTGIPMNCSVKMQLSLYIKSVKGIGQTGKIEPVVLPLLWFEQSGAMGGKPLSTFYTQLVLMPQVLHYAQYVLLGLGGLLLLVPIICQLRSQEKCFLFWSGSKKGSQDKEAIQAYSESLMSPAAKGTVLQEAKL
DNA FID counter: counter-screen for HCV NS3 helicase inhibitors: DNA intercalator displacement; actives 0.17% (n = 290,000); inhibition, % at 7.9 µM; DNA fluorescent intercalator displacement, fluorescence; in the data active = inhibition above about 37%;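 note: 0% = vehicle and 100% = reference compound; higher means more ethidium bromide displaced from hairpin DNA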
ANO1 activ: activates or potentiates the mouse TMEM16A chloride channel; Q8BHY3; HEK293 TMEM16A/YFP-H148Q/I152L, iodide quench fluorescence; active compounds read low; B-score at 10 µM; actives 0.3% (n = 340,000); AID 623877;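 active = fluorescence-ratio B-score plate-corrected deviation score at least 3 library SD below zero, with starting fluorescence score within 5 deviations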;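 note: channel opened by trigger with iodide after compound preincubation; score built on the fluorescence ratio of max minus min over baseline; more negative score means more quench and so TMEM16A activation or potentiation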
TMEM16A inh: inhibitors of mouse TMEM16A calcium-activated chloride channel; Q8BHY3; normalized B-score (activity score, 25-100; higher = stronger inhibition) at 10 µM; HEK293 TMEM16A/YFP iodide influx fluorescence, ionomycin; actives 1.2% (n = 310,000);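 active = ratio plate-corrected score three or more library SD toward inhibition, starting fluorescence score within five deviations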;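 note: score derived from kinetic fluorescence span divided by baseline fluorescence per well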
SR-BI DiI-HDL act: activators of SR-BI mediated HDL lipid uptake; actives 0.096% (n = 320,000); AID 504775; activation, % at 12.5 µM; CHO ldlA[mSR-BI] cells, DiI-HDL uptake fluorescence, 3 h; 100 = double the neutral-control signal;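 active = mean replicate activation of at least 60% and every replicate at or above 60%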;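 note: 0% = median plate neutral-control signal and 100% = twice that signal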
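System: CHO ldlA[mSR-BI] cells / Medium: HEPES-buffered (25 mM, pH 7.4) F12 plus 0.5% BSA / Probe or stimulus: labelled HDL, 10 µg/mL / Doses: single compound concentration, delivered by pin transfer / Schedule: 3 h, 37 °C / Measured by: DiI fluorescence, bottom read / Measure: cell-associated DiI fluorescence as measure of HDL uptake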
TMEM16A reconf: reconfirmed blocker of mouse TMEM16A calcium-activated chloride channel. shares compounds with TMEM16A inh. HEK293 TMEM16A/YFP-H148Q, iodide quench fluorescence; ionomycin added to raise cell calcium. inhibition, % at 10 µM. actives 39% (n = 2,300);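 active = mean duplicate percent inhibition, scaled so buffer wells are 0 and the reference blocker 100, over three buffer SD above buffer mean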
TMEM16A Ca cntr: calcium mobilization counter-screen hit for TMEM16A inhibitor series; shares compounds with TMEM16A inh; calcium response (% of ionomycin), % at 10 µM; TMEM16A/YFP HEK293, Fluo4 calcium mobilization; actives 2% (n = 2,300);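 active = duplicate-averaged calcium signal over 20% of the ionomycin maximum, relative to buffer baseline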;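 note: each well's signal is peak minus trough fluorescence divided by its pre-addition baseline; 0% = buffer wells and 100% = ionomycin wells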
YFP-HEK293 quench: counter-screen for TMEM16A inhibitors: effect in parental YFP-HEK293 cells. shares compounds with TMEM16A inh. iodide YFP quench, ionomycin. YFP ratio F(max-min)/F0 at 10 µM. 2,300 tested, under 10 active. AID 652233;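 active = yellow fluorescent protein signal ratio exceeding the buffer control mean by over 5 SD of those controls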;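 note: ratio is mean of duplicate wells from kinetic YFP trace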
ClC-1 inh: selectivity of TMEM16A inhibitors: inhibition of rat ClC-1 chloride channel; 2,300 tested, under 10 active; AID 652236; CHO ClC-1-YFP, iodide influx fluorescence quench; iodide control reads 0, buffer control 100; ratio percent, % at 10 µM; shares compounds with TMEM16A inh;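 active = duplicate-mean ratio percent above the mean of iodide-only control wells, which defines zero, plus 5 of their SD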;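 note: higher percent means stronger block of ClC-1 iodide influx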
Numbers without * were called inactive; i = inactive; · = no result shown.

SMILES	Kir21 block	SR-BI HDL uptake	DNA FID counter	ANO1 activ	TMEM16A inh	SR-BI DiI-HDL act	TMEM16A reconf	TMEM16A Ca cntr	YFP-HEK293 quench	ClC-1 inh
O=C(O)c1cnnc2ccccc12	·	-0.5	·	i	·	0.5	·	·	·	·
C/C(=N\NC(=O)c1ccc(O)cc1)c1cccc(NC(=O)c2ccc(Cl)cc2)c1	1.07	54.1	·	i	i	-54.1	·	·	·	·
c1csc(-c2noc(COc3ccc4c(c3)CCCC4)n2)c1	0.78	-16.3	1.5	i	i	16.3	i	i	-1.16	-13.0
CCn1c(SCc2nc(-c3ccc(Cl)cc3)no2)nnc1-c1ccco1	-4.68*	12.7	-24.9	i	100*	-12.7	i	27.5%*	-0.926	-11.0
O=C(CCSCc1ccc(Cl)cc1)NCc1cccnc1	0.64	-3.6	-6.0	i	i	3.6	·	·	·	·
Cc1ccc(NC(=O)/C(C#N)=N/Nc2ccc(C(=O)O)cc2)c(C)c1	0.01	-27.4	-8.6	i	i	27.4	·	·	·	·
NS(=O)(=O)c1cc2c(cc1Cl)NC(CC1CCCC1)NS2(=O)=O (stereo unspecified)	2.23	·	-1.6	i	i	·	·	·	·	·
O=C(O)c1ccc(C[n+]2c(-c3ccccc3)csc2Nc2ccccc2)cc1	0.55	-5.5	-11.8	i	i	5.5	·	·	·	·
Cc1ccc(NC(=O)c2cc3c(s2)CCCC3)cc1	2.04	67.6	-7.0	i	i	-67.6	·	·	·	·
Clc1ccc(-n2cnc3c(Cl)ncnc32)cc1Cl	·	-8.4	·	i	·	8.4	·	·	·	·
CCN(CC)S(=O)(=O)c1ccc(Oc2ccc(S(=O)(=O)N(CC)CC)cc2)cc1	-0.65	-4.4	-8.0	i	100*	4.4	i	i	-1.09	-22.5
COc1ccc(CNC(=O)CNC(C)c2ccc(F)cc2)cc1 (stereo unspecified)	1.26	-5.0	3.8	·	i	5.0	·	·	·	·
CC(C)CSc1nc(N2CCOCC2)c2c(c1C#N)CC(C)(C)SC2	·	9.9	-19.2	i	i	-9.9	22.0%*	i	-0.893	0.5
CCOC(=O)NCc1ccc2c(c1)cc(C)n2C	-1.2	3.6	-11.6	i	i	-3.6	·	·	·	·
CCc1c(C)nc2ncnn2c1NCCc1ccc(OC)cc1	-0.06	10.9	-10.8	i	25*	-10.9	i	i	-0.822	-19.5
CCOC(=O)c1c(C)n(CC(COC(C)=O)OC(C)=O)c2ccc(OC(C)=O)cc12 (stereo unspecified)	-1.01	36.4	-27.3	i	25*	-36.4	i	i	-1.18	-15.5
COc1ccc(NC(=O)c2cc3ccc(O)cc3o/c2=N\O)cc1	0.55	41.1	2.2	i	i	-41.1	·	·	·	·
Cc1ccccc1-c1cc(C(=O)Nc2sc(C)c(C)c2C(N)=O)c2ccccc2n1	0.14	36.4	-4.6	i	i	-36.4	·	·	·	·
CCCc1nnc(SCC(=O)NC2CCCCC2)n1CCOC	-0.55	-12.7	-2.1	i	i	12.7	·	·	·	·
NC(=O)c1ccsc1NC(=O)COc1ccccc1	-1.04	-10.6	-8.7	i	25*	10.6	i	i	-0.898	-9.0
Cc1c(O)ccc(C(=O)COc2ccc(F)cc2)c1O	0.67	16.6	6.2	i	i	-16.6	·	·	·	·
O=C(CS(=O)CC(=O)N(CC(=O)NC1CCCC1)C1CCCC1)Nc1ccc(F)cc1 (stereo unspecified)	-1.05	37.8	-16.5	·	25*	-37.8	i	i	-1.07	-8.0
CC(=O)Nc1ccc(S(=O)(=O)N(C)CC(=O)OC2CCCCC2=O)cc1 (stereo unspecified)	·	1.5	·	·	·	-1.5	·	·	·	·
CCc1noc(C)c1C(=O)NNC(=O)COc1ccc(C)cc1	0.56	-20.0	·	i	i	20.0	·	·	·	·
Cc1c(C(=O)Nc2nonc2-c2ccc(F)cc2)oc2ccc(F)cc12	0.05	11.3	-22.1	i	25*	-11.3	40.0%*	i	-0.882	-15.5
SMILES	Kir21 block	SR-BI HDL uptake	DNA FID counter	ANO1 activ	TMEM16A inh	SR-BI DiI-HDL act	TMEM16A reconf	TMEM16A Ca cntr	YFP-HEK293 quench	ClC-1 inh
Cc1ccc(S(=O)(=O)NCCn2nc(C)cc2C)cc1	-0.48	-10.6	-6.7	i	i	10.6	·	·	·	·
CC(C)CCN(C(=O)CNC(=O)c1ccco1)C(C(=O)NC1CCCCC1)c1ccco1 (stereo unspecified)	-1.22	-6.5	-35.1	·	25*	6.5	19.0%*	i	-1.06	-5.5
Cc1onc(-c2ccccc2)c1C(=O)OCC(=O)Nc1ccc(OC(F)(F)F)cc1	·	7.6	·	i	·	-7.6	·	·	·	·
O=C(c1ccc(F)c(S(=O)(=O)N2CCOCC2)c1)N1CCN(c2ccc(F)cc2)CC1	·	-4.7	·	i	·	4.7	·	·	·	·
CN(CC(=O)Nc1cccc(S(=O)(=O)N2CCCC2)c1)CC(=O)Nc1ccc(Cl)c(C(F)(F)F)c1	0.02	2.9	·	i	25*	-2.9	i	i	-1.22	-2.0
Cc1cc(S(=O)(=O)Nc2ccc3cn[nH]c3c2)c(C)cc1Cl	-5.19*	-0.8	-11.2	i	25*	0.8	16.0%*	i	-0.96	-12.0
O=c1c(-c2c(O)cc(O)c3c2O[C@H](c2ccc(O)cc2)CC3)c(-c2ccc(O)cc2)oc2cc(O)cc(O)c12	·	-7.2	·	i	·	7.2	·	·	·	·
CC(Oc1ccc(Cl)cc1)C(=O)NCCN1C(=O)S/C(=C\c2cccnc2)C1=O (stereo unspecified)	0.2	10.6	-15.6	i	25*	-10.6	55.0%*	i	-0.823	-3.0
O=C(Cc1ccccc1F)Nc1ccc(S(=O)(=O)Nc2ncccn2)cc1	-0.12	·	-7.4	i	i	·	·	·	·	·
O=S(=O)(NCCNc1ncc(C(F)(F)F)cc1Cl)C(F)(F)F	-0.02	-19.8	-1.0	i	100*	19.8	35.0%*	i	-1.06	-13.0

Assay outcomes from PubChem BioAssay.
